Data set [1] is described as follows: n-Octanol-buffer distribution coefficient, log D of the compound at pH 7.4 after 1 hr by shake flask method. Type of data set: physicochemical.
Data set [2] in a line: Apparent partition coefficient, log P of the compound in n-octanol/aqueous mixture at pH 7.4 after 1 hr by shake flask method. Format: physicochemical.
Data set [3] relates to Receptor-type tyrosine-protein kinase FLT3 (Homo sapiens), P36888 [UNDEFINED MUTATION]. The experiment in a line: Inhibition of FLT3 ITD mutant (unknown origin) using TAMRA-Src- tide as substrate at 1.25 uM after 1 hr by fluorescence polarization assay relative to control. Put shortly:
(§1)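 FLT3-ITD kinase inhibition by fluorescence polarization IMAP assay; each compound tested at 12.5 and 1.25 μM; percent inhibition, average of two parallel measurements.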
On the technique in general: Fluorescence polarisation rises when a labelled molecule tumbles more slowly, as on binding a larger partner.

The conditions of data set [4]: buffer, pH 10.5.
For the next data set, the system named is MV4-11. The experiment in a line: Antiproliferative activity against human MV4-11 cells after 72 hrs by Celltiter-Glo luminescent cell viability assay. Type of data set: functional, cell-based. The following applies: MV4-11, 72 h. The gist of the method: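 MV4-11 leukaemia cells, 72 h proliferation assay, luminescence read-out; IC50 determined from concentration–response.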

The nature of data set [5]: Lipophilicity, chromatographic hydrophobicity index of the compound at pH 1.2 by HPLC method. Format: physicochemical. The following applies: buffer. The gist of the method:
(§2)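 RP-HPLC with buffer/acetonitrile gradient elution; CHI profile at starting pH 10.5, 7.4, 5.5 and 1.2; values given as average of the compound group.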

The nature of data set [6]: Lipophilicity, chromatographic hydrophobicity index of the compound at pH 5.5 by HPLC method. Format: physicochemical. Conditions: buffer. The gist of the method:
as §2

Data set [7] can be described thus: Aqueous solubility in pH 7.4 phosphate buffer at 120 uM after 24 hrs by HPLC method. Type of data set: physicochemical.
Data set [8] is described as follows: n-Octanol-buffer distribution coefficient, log D of the compound at pH 5.5 after 1 hr by shake flask method. Type of data set: physicochemical.
A short description of data set [9]: Lipophilicity, chromatographic hydrophobicity index of the compound at pH 7.4 by HPLC method. Format: physicochemical. Conditions: buffer. The gist of the method:
as §2

Data set [10] is described as follows: Dissociation constant, pKa of the compound at 25 to 50 uM by UV spectroscopy. Format: physicochemical. Put shortly: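 Carboxyl pKa by automated UV/pH titration with MeOH as co-solvent.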
Data set [11] in a line: Aqueous solubility in pH 5.5 phosphate buffer at 120 uM after 24 hrs by HPLC method. Format: physicochemical.
Data set [12] deals with Receptor-type tyrosine-protein kinase FLT3 (Homo sapiens), P36888 [UNDEFINED MUTATION]. The experiment in a line: Inhibition of FLT3 ITD mutant (unknown origin) using TAMRA-Src- tide as substrate at 12.5 uM after 1 hr by fluorescence polarization assay relative to control. The gist of the method: as §1
Receptor-type tyrosine-protein kinase FLT3 (Homo sapiens), P36888 [UNDEFINED MUTATION], sequence (P36888 whole entry, looked up, change not shown): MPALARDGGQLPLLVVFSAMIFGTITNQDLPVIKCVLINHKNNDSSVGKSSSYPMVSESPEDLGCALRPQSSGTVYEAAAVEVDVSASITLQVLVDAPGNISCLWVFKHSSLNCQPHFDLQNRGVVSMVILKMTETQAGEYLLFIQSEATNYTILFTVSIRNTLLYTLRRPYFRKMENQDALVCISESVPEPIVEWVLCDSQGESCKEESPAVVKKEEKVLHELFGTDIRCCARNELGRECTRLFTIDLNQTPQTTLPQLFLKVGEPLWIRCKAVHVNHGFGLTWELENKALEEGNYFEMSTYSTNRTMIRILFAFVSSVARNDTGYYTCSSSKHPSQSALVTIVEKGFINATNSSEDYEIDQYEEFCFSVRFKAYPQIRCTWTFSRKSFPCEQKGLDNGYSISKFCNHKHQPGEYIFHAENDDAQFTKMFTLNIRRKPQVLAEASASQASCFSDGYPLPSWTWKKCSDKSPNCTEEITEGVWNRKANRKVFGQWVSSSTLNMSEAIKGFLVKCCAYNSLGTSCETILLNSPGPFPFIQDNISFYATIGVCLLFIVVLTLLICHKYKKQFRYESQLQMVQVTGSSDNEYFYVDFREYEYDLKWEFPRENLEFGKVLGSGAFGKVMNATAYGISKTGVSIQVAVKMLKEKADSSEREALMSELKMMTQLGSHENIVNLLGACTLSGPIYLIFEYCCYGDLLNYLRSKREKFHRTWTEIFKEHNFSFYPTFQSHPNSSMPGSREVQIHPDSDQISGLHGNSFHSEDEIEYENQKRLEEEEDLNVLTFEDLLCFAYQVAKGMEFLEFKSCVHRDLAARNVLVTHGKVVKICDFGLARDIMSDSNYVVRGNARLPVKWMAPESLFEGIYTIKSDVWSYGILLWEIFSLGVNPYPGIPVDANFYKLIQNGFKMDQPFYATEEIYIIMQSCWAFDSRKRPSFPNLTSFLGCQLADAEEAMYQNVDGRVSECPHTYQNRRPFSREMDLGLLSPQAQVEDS

≈ marks a conversion by molar mass, not a printed value. A value given as a limit tells only on which side of the number the result lay.

We go through 2 molecules from ChEMBL document CHEMBL4190404, “Synthesis and characterization of amino acid substituted sunitinib analogues for the treatment of AML” (Bioorg Med Chem Lett, 2018).

The logD is lipophilicity at a set pH, counting ionised and neutral species. By inhibition is commonly meant the percentage by which the read-out fell short of the control. A low value points to a weak effect. As usually defined, the IC50 is the concentration that inhibits the measured activity by half. Usually solubility stands for the concentration that dissolves in the medium under given conditions. By pKa is commonly meant the negative logarithm of the acid dissociation constant.

As for `Cc1[nH]c(/C=C2\C(=O)Nc3ccccc32)c(C)c1CCC(=O)O` [ORANTINIB], the logD at 1 h was determined as 1.3 in [1], 4.6 in [2] and 3.18 in [8]. In addition, the inhibition in data set [3] was 76.7%; in data set [12] it was over 100%. In addition, the CHI in data set [4] was found to be 42; in data set [5], 75; in data set [6], 59; in data set [9] it was 47. The molecule further showed a concentration for half-maximal inhibition (IC50) in the data set with MV4-11 of 3.9 µM. Also, the solubility at 24 h, 120 µM in data set [7] is at least 120 µM. Besides, in data set [10], the pKa at up to 50 µM is 4.1. Also, the solubility in data set [11] (buffer, pH 5.5, 24 h, 120 µM) is 5 µM (≈ 1.55 µg/mL).
As for `COC(=O)c1ccc2c(c1)/C(=C/c1[nH]c(C)c(C(=O)N[C@@H](Cc3ccccc3)C(=O)O)c1C)C(=O)N2`, the figures for the log distribution coefficient (logD) at 1 h in data set [1], in [2] and in data set [8] were 0.33, 4.73 and 2.23, respectively. The inhibition in data set [3] was 90.9%; in data set [12], over 100%. The CHI in [4] is on record as 51; in [5], 76; in data set [6], 54; in data set [9] it was 53. The molecule also yielded an IC50 in the data set with MV4-11 of 2.2 µM. Besides, the solubility at 24 h, 120 µM was at least 120 µM in data set [7] and under 5 µM in data set [11] (phosphate buffer, pH 5.5). This molecule gave a pKa at up to 50 µM in data set [10] of 3.
